Yeast growth inh – yeast BB579 growth reduction in restrictive medium | inhibition, % at 10 µM | S. cerevisiae BB579 growth, OD615, 48 h | actives 0.51% (n = 140,000);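 active means inhibition above a set limit, 3 SD over the mean compound inhibition, cut at about 44% in these data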
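System: Saccharomyces cerevisiae DeaD strain BB579, replicative lifespan model yeast | Buffer or medium: Restrictive glucose-based CSMM-D medium | Times: 4 h preincubation and 48 h exposure at 30 °C | Detection: OD615 turbidity measurement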
Yeast life ext – extends the lifespan of yeast | S. cerevisiae growth with nicotinamide, OD615; deaD strain in restrictive glucose medium | actives 0.68% (n = 130,000) | inhibition of the nicotinamide effect, % at 10 µM;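 active means inhibition above a set limit, placed 3 SD over the median of all compounds, cut at about 26% in these data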;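 further: 0% = nicotinamide-treated wells and 100% = cells grown without nicotinamide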
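Measured by: optical density (absorbance) at 615 nm; System: modified budding yeast, DeaD strain; Medium: restrictive CSMM-D dextrose medium; Timing: 4 h preincubation then 48 h treatment at 30 °C.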
INS promoter inh – TRM-6 insulin promoter activity inhibition; TRM-6 cells, insulin promoter-eGFP reporter, imaging; reporter expression induced with tamoxifen; inhibition, % at 2 µM; actives 0.9% (n = 130,000); AID 1273;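 active means inhibition above the mean plus 3 SD, with well images judged a real hit on visual review, cut at about 60% in these data, passing the limit was not always enough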
RAM inhibit – blocks the yeast RAM network | inhibition, % at 50 µM | actives 1.8% (n = 190,000) | S. cerevisiae dse1pr::URA3 reporter, 5-FOA growth OD615, 2 d; analog-sensitive cbk1-as2 kinase mutant strain;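 active means inhibition above a set limit, 3 SD over mean compound inhibition, cut at about 8.4% in these data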;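 further: 0% = DMSO-only wells with no growth and 100% = 10 µM 1-NA-PP1 full growth; inhibition rescues growth on 5-FOA so higher OD means more RAM inhibition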
Insulin prom up – MIN6 insulin promoter up-regulation; z-score at 5 µM; MIN6 insulin promoter-GFP reporter, high-content imaging; stronger effect = higher value; actives 0.3% (n = 190,000);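 active means z-score above 3 at 5 µM with at least 500 cells counted in the well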
Active calls of the source: *. The list is not random: actives were taken first. Their share in the collection is about 3.1%.

How did Oc1ccc2ccccc2c1C=NCc1ccccc1 do in these assays?
Insulin prom up: 0.19

What do the screens show for `COC(=O)c1ccc(Sc2ccc(C)cc2)c(N)c1`?
Yeast growth inh: -2; Yeast life ext: -24; RAM inhibit: 0; Insulin prom up: -0.19

What do the screens show for `COC(=O)c1cccn(CC(=O)c2ccc(Cl)cc2)c1=O`?
RAM inhibit: 1; Insulin prom up: 0.3

Results for Cc1nc2cc(NC(=O)N(C)c3ccc4ccccc4c3)ccc2o1 ?
Yeast growth inh: -33; Yeast life ext: -21; INS promoter inh: 71*; RAM inhibit: 0; Insulin prom up: -0.11

What do the screens show for `O=C(Nc1cccc(N=Cc2cc(Cl)cc(Br)c2O)c1)c1ccco1`?
Yeast growth inh: 56*; Yeast life ext: 7; INS promoter inh: 0; RAM inhibit: -1; Insulin prom up: -0.75

How did CCN(c1ccccc1)S(=O)(=O)c1ccc(F)cc1 do in these assays?
Yeast growth inh: -14; Yeast life ext: -12; INS promoter inh: 14; RAM inhibit: 0; Insulin prom up: 0.27

Results for COc1ccc(OC)c(-c2csc(N(Cc3ccco3)C(=O)c3cccs3)n2)c1 ?
Yeast growth inh: -16; Yeast life ext: -9; INS promoter inh: -3; RAM inhibit: 9.1*; Insulin prom up: -1.5

What do the screens show for `CN(c1ccccc1)C1CCCCC1NS(=O)(=O)c1ccc(Cl)cc1` (configuration not stated)?
Yeast growth inh: 11; Yeast life ext: 36*; INS promoter inh: 27; RAM inhibit: 1; Insulin prom up: -0.32

How did COc1ccc(Nc2c3c(nc4c(-c5ccccc5)c(C)nn24)CCC3)cc1 do in these assays?
Yeast growth inh: -18; Yeast life ext: 4; INS promoter inh: 91*; RAM inhibit: 1; Insulin prom up: 0.05

How did CCOC(=O)c1cc2sc(C)cc2n1C(C)C(=O)OCC (configuration not stated) do in these assays?
Yeast growth inh: -48; Yeast life ext: -11; INS promoter inh: 26; RAM inhibit: 2; Insulin prom up: 1.1

What do the screens show for `COc1cc(/C=C2/C(=O)ON=C2c2ccccc2)ccc1O`?
Yeast growth inh: 86*; Yeast life ext: 12; INS promoter inh: 0; RAM inhibit: 0; Insulin prom up: -0.2

How did COc1ccccc1NC(=O)Cc1noc(CSc2cc(C)c3ccccc3n2)n1 do in these assays?
Yeast growth inh: -52; Yeast life ext: -26; INS promoter inh: -20; RAM inhibit: 5; Insulin prom up: -0.52

What do the screens show for `Cc1cc(C)c(S(=O)(=O)c2ccccc2)c(OC(=O)c2cc(F)c(F)cc2Cl)n1`?
Yeast growth inh: -68; Yeast life ext: 43*; INS promoter inh: 9; RAM inhibit: 1; Insulin prom up: 0.76

How did O=C(NCCN1C(=O)S/C(=C/c2ccccc2)C1=O)C1CCCN1C(=O)c1cccs1 (configuration not stated) do in these assays?
Yeast growth inh: -33; Yeast life ext: -5; RAM inhibit: 9.5*; Insulin prom up: -0.6

What do the screens show for `O=C(O)c1nn(CCOc2cccc(Cl)c2)c(=O)c2ccccc12`?
RAM inhibit: 8.8*; Insulin prom up: 0.18

Results for CC(C)c1cc(N2CCC(=O)NC2=O)cc(C(=O)O)c1O ?
Yeast growth inh: -35; Yeast life ext: -4; INS promoter inh: -36; RAM inhibit: 0; Insulin prom up: 0.9

What do the screens show for `CC1(C)CC(=O)C(=Cc2cn(CCC#N)nc2-c2ccc(Cl)cc2)C(=O)C1`?
Yeast growth inh: -51; Yeast life ext: 39*; RAM inhibit: 3

Results for COc1ccc(NC(=O)COC(=O)[C@@H](NC(=O)c2c(F)cccc2F)C(C)C)cc1 ?
INS promoter inh: -53; RAM inhibit: -1; Insulin prom up: -1.8

What do the screens show for `O=C(N/C(=C/c1cccnc1)C(=O)N1CCOCC1)c1ccccc1F`?
Insulin prom up: -0.1

What do the screens show for `CN(C)C(=O)C12CCC(C)(c3nc4ccccc4nc31)C2(C)C` (configuration not stated)?
Yeast growth inh: -17; Yeast life ext: -1; INS promoter inh: 37; RAM inhibit: 3; Insulin prom up: 3.4*

How did COc1ccc(NC(=O)CSc2nnc(-c3ccccc3Cl)n2Cc2ccco2)c(OC)c1 do in these assays?
Yeast growth inh: -17; Yeast life ext: -10; INS promoter inh: 27; RAM inhibit: -1; Insulin prom up: -0.25

What do the screens show for `Cc1ccc2nc(/C(C#N)=N/O)[nH]c2c1`?
Yeast growth inh: -24; Yeast life ext: 11; INS promoter inh: -14; RAM inhibit: 2; Insulin prom up: 0.58

What do the screens show for `CCCc1nn(C)c2c(=O)[nH]c(-c3cc(S(=O)(=O)NC)ccc3OCC)nc12`?
Insulin prom up: -0.72

How did COc1ccc(CCNC(=O)c2cnn3c(C(F)F)cc(C)nc23)cc1OC do in these assays?
Yeast growth inh: 51*; Yeast life ext: 3; RAM inhibit: -1; Insulin prom up: -0.65

How did CCOC(=O)C1=C(O)/C(=C/c2cn(CC(=O)N3CCCC3)c3ccccc23)SC1=Nc1ccccc1 do in these assays?
Yeast growth inh: -50; INS promoter inh: 45; RAM inhibit: 9.1*; Insulin prom up: 2.9

What do the screens show for `COc1ccc(C2NC(=O)C(C)S2)cc1` (configuration not stated)?
Yeast growth inh: -28; Yeast life ext: -2; INS promoter inh: 21; RAM inhibit: 1; Insulin prom up: 0.04

Results for COc1ccccc1-c1c(-c2ccc(OCC(=O)NN)cc2O)n[nH]c1C(F)(F)F ?
Yeast growth inh: -34; Yeast life ext: 2; INS promoter inh: -93; RAM inhibit: 2; Insulin prom up: 1.3

Results for CC1CCN(c2nncc3ccccc23)CC1 ?
Yeast growth inh: -23; Yeast life ext: 30*; RAM inhibit: 1; Insulin prom up: -0.34

How did O=C(NCc1ccccn1)[C@H]1C[C@@H]1[C@H](NP(=O)(c1ccccc1)c1ccccc1)c1ccccc1 do in these assays?
Yeast growth inh: 1; Yeast life ext: 2; INS promoter inh: -14; RAM inhibit: 0; Insulin prom up: 0.49

What do the screens show for `CCOC(=O)c1c(-c2cccc([N+](=O)[O-])c2)csc1NC(=O)C1CCCCC1`?
Yeast growth inh: -31; RAM inhibit: 8.6*; Insulin prom up: -1.2

How did CCOC(=O)C(CCCP(=O)(c1ccccc1)c1ccccc1)(NC(C)=O)C(=O)OCC do in these assays?
Insulin prom up: 0.24

How did O=C(N/N=C/c1ccc2cccnc2c1)c1nc2ccccc2c(=O)[nH]1 do in these assays?
Insulin prom up: 0.58

Results for CCCCn1c(SCC(=O)O)nc2ccccc21 ?
Yeast growth inh: -46; Yeast life ext: -19; INS promoter inh: 11; RAM inhibit: 0; Insulin prom up: 3.5*

How did O=[N+]([O-])c1cc(CN2CCCC2)c2cccnc2c1O do in these assays?
Yeast growth inh: 60*; Yeast life ext: -3; INS promoter inh: 5; RAM inhibit: 1; Insulin prom up: 0.51

Results for O=C(O)CCC(=O)Nc1ccc(S(=O)(=O)NCCc2ccccc2)cc1 ?
Insulin prom up: 0.27

Screens from PubChem.
